Published values from different studies.
Each line is one published result; the experiments were not run side by side.

O=C(/C=C/c1cccc(S(=O)(=O)Nc2ccccc2)c1)NO  Cmax (human, plasma; intravenous, 1800 mg/m², patients): 76800 ng/mL
FC(F)(F)c1ccc(CNc2ccc(Cc3c[nH]c4ncc(Cl)cc34)cn2)cn1  Cmax (human, plasma; oral, 1200 mg, multiple doses, patients): 8730 ng/mL
CC(C)(Sc1ccncc1-c1ccc(C#N)c2ccccc12)C(=O)O  Cmax (male human, plasma; oral, 5 mg, single dose, fasted, healthy volunteers): 72.9 ng/mL
C[C@@]1(c2cc(NC(=O)c3ccc(C#N)cn3)ccc2F)C=CSC(N)=N1  Cmax (human, plasma; oral, 150 mg, single dose): 906 ng/mL
COc1cc(C(=O)NC2CCN(C)CC2)c(F)cc1Nc1ncc(C(F)(F)F)c(Oc2cccc3c2C(=O)N(C)C3)n1  Cmax (human, plasma; oral, 100 mg, single dose, patients): 1320 nM
Cc1nc(Nc2ncc(C(=O)Nc3c(C)cccc3Cl)s2)cc(N2CCN(CCO)CC2)n1  Cmax (human, plasma; oral, 65 mg/m², multiple doses, twice daily, steady state, patients): 168 ng/mL
O=C(O)C[C@H](O)C[C@H](O)/C=C/c1c(C2CC2)nc2ccccc2c1-c1ccc(F)cc1  Cmax (human, plasma; oral, 2 mg, single dose, fed, healthy volunteers, tablet): 46.5 ng/mL
CCOc1cc2ncc(C#N)c(Nc3ccc(OCc4ccccn4)c(Cl)c3)c2cc1NC(=O)/C=C/[C@H]1CCCN1C  Cmax (human, plasma; oral, 80 mg, single dose): 26.5 ng/mL
CS(=O)(=O)CCNCc1ccc(-c2ccc3ncnc(Nc4ccc(OCc5cccc(F)c5)c(Cl)c4)c3c2)o1  Cmax (human, serum; oral, 1250 mg, single dose): 910 ng/mL
COc1ccc([C@@H]2CN(C(=O)[C@@H](O)CO)C[C@@]2(C)[C@@H](C)O)cc1OC1CN(c2ccc(C)cn2)C1  Cmax (human, plasma; oral, 10 mg, single dose, healthy volunteers): 319 ng/mL
NC(=O)c1cnc2[nH]ccc2c1N[C@@H]1[C@@H]2CC3C[C@H]1C[C@@](O)(C3)C2  Cmax (human, plasma; oral, 100 mg twice daily, multiple doses, patients): 256 ng/mL
N#CN1C[C@H](n2nc(-c3ccc(Oc4ccc(Cl)cn4)cc3)c(C(N)=O)c2N)CCC12CC2  Cmax (human, plasma; oral, 600 mg, single dose, fed): 1060 ng/mL
CNC(=O)c1cc(Oc2ccc(NC(=O)Nc3cc(C(C)(C)C)nn3-c3ccc4ncccc4c3)c(F)c2)ccn1  Cmax (human, plasma; oral, 200 mg, multiple doses, twice daily): 377 ng/mL
CCCCC1=NC2(CCCC2)C(=O)N1Cc1ccc(-c2ccccc2S(=O)(=O)Nc2noc(C)c2C)c(COCC)c1  Cmax (human, plasma; oral, 800 mg, single dose, fasted, healthy volunteers): 7650 ng/mL
CCc1nc2c(C)cc(N3CCN(CC(=O)N4CC(O)C4)CC3)cn2c1N(C)c1nc(-c2ccc(F)cc2)c(C#N)s1  Cmax (human, plasma; oral, 300 mg, fed, healthy volunteers): 3300 ng/mL
O=C(Nc1c(Cl)cncc1Cl)c1ccc(OC(F)F)c(OCC2CC2)c1  Cmax (human, plasma; oral, 0.375 mg, single dose, fasted): 9.2 ng/mL
CCO[C@H]1CCN(Cc2c(OC)cc(C)c3[nH]ccc23)[C@H](c2ccc(C(=O)O)cc2)C1  Cmax (human, plasma; oral, 100 mg, multiple doses, twice daily, patients): 2640 ng/mL
C[C@@H](Oc1ccc(S(C)(=O)=O)cc1C(=O)N1C[C@@H]2C[C@]2(c2cc(C(F)(F)F)on2)C1)C(F)(F)F  Cmax (human, plasma; oral, 25 mg, fasted, tablet): 219 nM
CNCc1ccc(-c2[nH]c3cc(F)cc4c3c2CCNC4=O)cc1  Cmax (human, plasma; oral, 600 mg, multiple doses, twice daily, steady state): 2650 ng/mL
CO[C@@H]1[C@H](OC(=O)N2CC(CCN3CCOCC3)C2)CC[C@]2(CO2)[C@H]1[C@@]1(C)O[C@@H]1CC=C(C)C  Cmax (human, plasma; subcutaneous, 4.8 mg, single dose, healthy volunteers): 18.7 ng/mL
Cn1cc(-c2ccc(S(=O)(=O)[C@@H]3C[C@@H](C(=O)NC4(C#N)CC4)N(C(=O)C4(C(F)(F)F)CC4)C3)c(C(F)(F)F)c2)cn1  Cmax (human, plasma; oral, 1 mg, single dose, fasted, healthy volunteers): 4.51 ng/mL
CC(C)n1cc(C#N)c2cc(-n3cc(C(=O)O)cn3)ccc21  Cmax (human, plasma; oral, 200 mg, single dose, fasted, healthy volunteers): 8770 ng/mL
Cn1c(=O)oc2ccc(-c3ccc(C[C@@H](C#N)NC(=O)[C@@H]4CNCCCO4)cc3)cc21  Cmax (male human, plasma; oral, 65 mg, single dose, healthy volunteers): 1360 nM
COCCOc1cnc2ccn([C@H](C)c3nnc4c(F)cc(-c5cnn(C)c5)cn34)c(=O)c2c1  Cmax (human, plasma; oral, 50 mg, multiple doses, once daily, patients): 730 ng/mL
CC(C)(C(=O)N1CCOc2c(C#N)cncc2C1)C(F)F  Cmax (human, plasma; oral, 30 mg, single dose, fasted, healthy volunteers): 417 ng/mL
Cc1ccc(C(=O)N(CCCN)[C@@H](c2oc3cc(Cl)ccc3c(=O)c2Cc2ccccc2)C(C)C)cc1  Cmax (human, plasma; intravenous, 5 mg/m², single dose, patients, infusion): 607 ng/mL
CCOc1ccc(Cc2cc([C@@H]3S[C@H](CO)[C@@H](O)[C@H](O)[C@H]3O)c(OC)cc2C)cc1  Cmax (male human, plasma; oral, 5 mg, single dose, fasted, healthy volunteers): 208 ng/mL
CO[C@H]1CC[C@H](N2C(=O)CNc3ncc(-c4ccc(C(C)(C)O)nc4)nc32)CC1  Cmax (human, plasma; oral, 30 mg, patients): 188 ng/mL
CCn1c(=O)c(-c2cc(NC(=O)Nc3ccccc3)c(F)cc2Br)cc2cnc(NC)cc21  Cmax (human, plasma; oral, 250 mg, single dose, patients): 1070 ng/mL
CNC(=O)c1ccccc1Sc1ccc2c(/C=C/c3ccccn3)n[nH]c2c1  Cmax (human, plasma; oral, 5 mg, single dose, fasted): 51 ng/mL
Br.Cc1ccc(Sc2ccccc2N2CCNCC2)c(C)c1  Cmax (human, plasma; oral, 5 mg, multiple doses, steady state, healthy volunteers): 9 ng/mL
CC(C)(O)c1ccccc1-c1ccc2[nH]c(/C=C/c3ccc(C(F)(F)F)cc3)nc2c1  Cmax (male human, plasma; oral, 50 mg, single dose, fasted, healthy volunteers): 160 ng/mL
Nc1cc(C(F)(F)F)c(-c2cc(N3CCOCC3)nc(N3CCOCC3)n2)cn1  Cmax (human, plasma; oral, 100 mg/day, patients): 1080 ng/mL
NS(=O)(=O)NCCNc1nonc1C(=NO)Nc1ccc(F)c(Br)c1  Cmax (human, plasma; oral, 300 mg, multiple doses, twice daily, steady state, patients): 2480 nM
COc1cc2c(cc1OC)CN(CCc1ccc(NC(=O)c3cc(OC)c(OC)cc3NC(=O)c3cnc4ccccc4c3)cc1)CC2  Cmax (human, plasma; intravenous, 1 mg/kg, patients): 2200 nM
